Reference: ChEMBL document CHEMBL1255417, “Correlation between in vitro activity of posaconazole and in vivo efficacy against Rhizopus oryzae infection in mice” (Antimicrob Agents Chemother, 2010)
Values after ≈ are worked out from the molar mass of the structure shown. Active and inactive are the calls of the source. No cut-off for these calls is given here.

Assays:
Rhizopus arrhizus [1] = assay: Antifungal activity against drug-susceptible Rhizopus oryzae UTHSC 02-2882 infected in OF1 mouse assessed as reduction in kidney fungal load at 10-30 mg/kg, po bid; format: functional, organism-based
Method in brief: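 Tissue burden in immunosuppressed male OF1 mice, using cyclophosphamide 200 mg/kg i.p. plus 5-fluorouracil 150 mg/kg i.v. on day −1. Mice received 2 × 10^4 CFU i.v. by tail vein, then oral gavage at 10, 20 or 30 mg/kg BID from 24 h post-challenge, with ceftazidime cover; untreated controls. Groups of 10 were killed on day 4. Kidneys and brains were homogenized in 2 ml saline, serially diluted 10-fold, plated on PDA and counted after 24 h at 35°C.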

Rhizopus arrhizus [2] = assay: Antifungal activity against drug-intermediate Rhizopus oryzae UTHSC 03-3165 at 5 ug by disk diffusion assay; format: functional; conditions: read-out: DIZ
Method in brief: (§1)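 Neo-Sensitabs tablet diffusion on Mueller-Hinton agar, following the guidelines for molds. Tablets were 9 mm in diameter and held 5 µg of drug. The read-out was inhibition zone diameter in mm.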

Rhizopus arrhizus [3] = assay: Antifungal activity against drug-susceptible Rhizopus oryzae UTHSC 04-2159 after 24 to 48 hrs; format: functional
Method in brief: (§2)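 Minimum fungicidal concentration: 20 µl from each microdilution well showing complete inhibition (optically clear) plated on potato dextrose agar, incubated 35°C for 24 to 48 h; MFC taken as lowest drug concentration giving no growth.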

Rhizopus arrhizus [4] = assay: Antifungal activity against drug-susceptible Rhizopus oryzae UTHSC 05-3111 at 5 ug by disk diffusion assay; format: functional; conditions: read-out: DIZ
Method in brief: (§3)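 Neo-Sensitabs tablet diffusion on Mueller-Hinton agar, run per the mould guidelines. Tablets are 9 mm in diameter and carry 5 ug posaconazole. The read-out is the inhibition zone diameter in mm.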

Rhizopus arrhizus [5] = assay: Antifungal activity against drug-susceptible Rhizopus oryzae UTHSC 03-511 at 5 ug by disk diffusion assay; format: functional; conditions: read-out: DIZ
Method in brief: (§4)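 Neo-Sensitabs tablet diffusion on Mueller-Hinton agar, following guidelines for molds; 9 mm tablets containing 5 µg posaconazole; inhibition zone diameter measured in mm; zone breakpoints applied at 24 h.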

Rhizopus arrhizus [6] = assay: Antifungal activity against drug-susceptible Rhizopus oryzae UTHSC 06-4133 after 24 to 48 hrs; format: functional
Method in brief: (§5)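 Minimum fungicidal concentration taken from the broth microdilution plates. From each well with complete inhibition (optically clear), 20 ul is plated on potato dextrose agar. Plates are incubated at 35°C for 24 to 48 h. The MFC is the lowest drug concentration giving no growth.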

Rhizopus arrhizus [7] = assay: Antifungal activity against drug-susceptible Rhizopus oryzae UTHSC 06-1351 at 5 ug by disk diffusion assay; format: functional; conditions: read-out: DIZ; method in brief: as §3
Rhizopus arrhizus [8] = assay: Antifungal activity against drug-susceptible Rhizopus oryzae UTHSC 06-89 infected in OF1 mouse assessed as increase in mouse survival at 20-30 mg/kg, po bid treated 24 hrs after fungal infection; format: functional, organism-based
Rhizopus arrhizus [9] = assay: Antifungal activity against drug-susceptible Rhizopus oryzae UTHSC 05-2447 by broth microdilution method; format: functional
Method in brief: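 CLSI broth microdilution for filamentous fungi (M38-A2); MIC recorded in µg/ml against clinical isolates; breakpoints applied at 24 h.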

Rhizopus arrhizus [10] = assay: Antifungal activity against drug-susceptible Rhizopus oryzae UTHSC 03-547 at 5 ug by disk diffusion assay; format: functional; conditions: read-out: DIZ; method in brief: as §4
Rhizopus arrhizus [11] = assay: Antifungal activity against drug-susceptible Rhizopus oryzae UTHSC 03-112 at 5 ug by disk diffusion assay; format: functional; conditions: read-out: DIZ; method in brief: as §1
Rhizopus arrhizus [12] = assay: Antifungal activity against drug-susceptible Rhizopus oryzae UTHSC 06-4336 at 5 ug by disk diffusion assay; format: functional; conditions: read-out: DIZ; method in brief: as §3
Rhizopus arrhizus [13] = assay: Antifungal activity against drug-susceptible Rhizopus oryzae UTHSC 04-1613 after 24 to 48 hrs; format: functional; method in brief: as §2
Rhizopus arrhizus [14] = assay: Antifungal activity against drug-susceptible Rhizopus oryzae UTHSC 06-4336 after 24 to 48 hrs; format: functional; method in brief: as §5
Rhizopus arrhizus [15] = assay: Antifungal activity against drug-susceptible Rhizopus oryzae UTHSC 05-1817 after 24 to 48 hrs; format: functional; method in brief: as §2
Rhizopus arrhizus [16] = assay: Antifungal activity against drug-susceptible Rhizopus oryzae UTHSC 06-434 at 5 ug by disk diffusion assay; format: functional; conditions: read-out: DIZ; method in brief: as §3
Rhizopus arrhizus [17] = assay: Antifungal activity against drug-susceptible Rhizopus oryzae UTHSC 06-1301 by broth microdilution method; format: functional
Method in brief: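 Posaconazole MIC in ug/ml, determined by broth microdilution following the CLSI guidelines for moulds (M38-A2).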

Rhizopus arrhizus [18] = assay: Antifungal activity against drug-intermediate Rhizopus oryzae UTHSC 03-285 by broth microdilution method; format: functional
Method in brief: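 Broth microdilution MIC in µg/ml, run per the CLSI (formerly NCCLS) guideline for filamentous fungi, M38-A2.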

Rhizopus arrhizus [19] = assay: Antifungal activity against drug-susceptible Rhizopus oryzae UTHSC 2868 at 5 ug by disk diffusion assay; format: functional; conditions: read-out: DIZ
Rhizopus arrhizus [20] = assay: Antifungal activity against drug-susceptible Rhizopus oryzae UTHSC 04-2159 at 5 ug by disk diffusion assay; format: functional; conditions: read-out: DIZ; method in brief: as §4
Rhizopus arrhizus [21] = assay: Antifungal activity against drug-susceptible Rhizopus oryzae UTHSC 06-4152 after 24 to 48 hrs; format: functional; method in brief: as §5
Rhizopus arrhizus [22] = assay: Antifungal activity against drug-susceptible Rhizopus oryzae UTHSC 04-1241 at 5 ug by disk diffusion assay; format: functional; conditions: read-out: DIZ; method in brief: as §4
Rhizopus arrhizus [23] = assay: Antifungal activity against drug-susceptible Rhizopus oryzae UTHSC 06-3913 after 24 to 48 hrs; format: functional; method in brief: as §5
Rhizopus arrhizus [24] = assay: Antifungal activity against drug-susceptible Rhizopus oryzae UTHSC 05-3580 after 24 to 48 hrs; format: functional; method in brief: as §5
Rhizopus arrhizus [25] = assay: Antifungal activity against drug-susceptible Rhizopus oryzae UTHSC 06-3827 after 24 to 48 hrs; format: functional; method in brief: as §5

Structure (SMILES): CC[C@@H]([C@H](C)O)n1ncn(-c2ccc(N3CCN(c4ccc(OC[C@@H]5CO[C@@](Cn6cncn6)(c6ccc(F)cc6F)C5)cc4)CC3)cc2)c1=O [POSACONAZOLE]
- Activity (Rhizopus arrhizus [1]): Active
- zone of inhibition at 5 µg/disc (Rhizopus arrhizus [2]): 16 mm
- MFC (Rhizopus arrhizus [3]): 1 µg/mL (≈ 1.43 µM)
- zone of inhibition at 5 µg/disc (Rhizopus arrhizus [4]): 20 mm
- zone of inhibition at 5 µg/disc (Rhizopus arrhizus [5]): 22 mm
- MFC (Rhizopus arrhizus [6]): 1 µg/mL (≈ 1.43 µM)
- zone of inhibition at 5 µg/disc (Rhizopus arrhizus [7]): 25 mm
- Activity (Rhizopus arrhizus [8]): Active
- MIC (Rhizopus arrhizus [9]): 1 µg/mL (≈ 1.43 µM)
- zone of inhibition at 5 µg/disc (Rhizopus arrhizus [10]): 25 mm
- zone of inhibition at 5 µg/disc (Rhizopus arrhizus [11]): 20 mm
- zone of inhibition at 5 µg/disc (Rhizopus arrhizus [12]): 20 mm
- MFC (Rhizopus arrhizus [13]): 0.5 µg/mL (≈ 0.713 µM)
- MFC (Rhizopus arrhizus [14]): 1 µg/mL (≈ 1.43 µM)
- MFC (Rhizopus arrhizus [15]): 2 µg/mL (≈ 2.85 µM)
- zone of inhibition at 5 µg/disc (Rhizopus arrhizus [16]): 15 mm
- MIC (Rhizopus arrhizus [17]): 0.5 µg/mL (≈ 0.713 µM)
- MIC (Rhizopus arrhizus [18]): 2 µg/mL (≈ 2.85 µM)
- zone of inhibition at 5 µg/disc (Rhizopus arrhizus [19]): 19 mm
- zone of inhibition at 5 µg/disc (Rhizopus arrhizus [20]): 20 mm
- MFC (Rhizopus arrhizus [21]): 1 µg/mL (≈ 1.43 µM)
- zone of inhibition at 5 µg/disc (Rhizopus arrhizus [22]): 22 mm
- MFC (Rhizopus arrhizus [23]): 4 µg/mL (≈ 5.71 µM)
- MFC (Rhizopus arrhizus [24]): 1 µg/mL (≈ 1.43 µM)
- MFC (Rhizopus arrhizus [25]): 16 µg/mL (≈ 22.8 µM)
